Test results published in ChEMBL document CHEMBL4390663, “Cationic biaryl 1,2,3-triazolyl peptidomimetic amphiphiles: synthesis, antibacterial evaluation and preliminary mechanism of action studies” (Eur J Med Chem, 2019).

Legend:
Pseudomonas aeruginosa = assay: Antimicrobial activity against Pseudomonas aeruginosa ATCC 27853 incubated for 18 hrs by CLSI method; format: functional
How it was run: (§1)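 Screen run by CO-ADD: mid-log cultures in cation-adjusted MHB, 5 × 10^5 CFU/mL, compounds at up to 32 μg/mL in 1:2 serial dilutions (8 steps), final DMSO ≤0.5%, duplicate. 37 °C for 18 h without shaking; OD600 read against media-only and untreated-bacteria references. MIC = lowest concentration giving ≥80% inhibition; colistin standard.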

Escherichia coli [1] = assay: Antibacterial activity against Escherichia coli ATCC 25922 incubated for 18 hrs by CLSI method; format: functional; how it was run: as §1
Escherichia coli [2] = assay: Induction of plasma membrane permeabilization in Escherichia coli NCTC 10418 at 64 ug/ml measured for 30 mins by propidium iodide staining based fluorescence assay relative to control; format: functional, organism-based
Staphylococcus aureus [3] = assay: Bactericidal activity against exponential phase of Staphylococcus aureus ATCC 29213 assessed as reduction in bacterial count at 4 ug/ml measured at 2 hrs by time-kill kinetics assay; format: functional, organism-based
Escherichia coli [4] = assay: Induction of cytoplasmic membrane depolarization in Escherichia coli NCTC 10418 at 64 ug/ml incubated for 30 mins by diSC35 staining based fluorescence assay relative to control; format: functional
How it was run: (§2)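 Mid-log cells (1.5 McFarland) loaded with 4 µM diSC3(5) in the dark at room temperature: S. aureus in PBS 30 min; E. coli in 5 mM HEPES/20 mM glucose pH 7.2 for 60 min, then 100 mM KCl and 0.5 mM EDTA. Baseline fluorescence (ex 620/em 670 nm) ~8 min, then compound added (final 32 µg/mL S. aureus, 64 µg/mL E. coli), tracked ~30 min.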

Acinetobacter baumannii [5] = assay: Antimicrobial activity against Acinetobacter baumannii ATCC 19606 incubated for 18 hrs by CLSI method; format: functional; how it was run: as §1
Klebsiella pneumoniae = assay: Antibacterial activity against Klebsiella pneumoniae 700603 incubated for 18 hrs by CLSI method; format: functional; how it was run: as §1
Escherichia coli [6] = assay: Bactericidal activity against exponential phase of Escherichia coli NCTC 10418 assessed as reduction in bacterial count at 64 ug/ml measured at <= 120 mins by time-kill kinetics assay relative to control; format: functional
Staphylococcus aureus [7] = assay: Antimicrobial activity against vancomycin resistant Staphylococcus aureus NARSA VRS10 incubated for 18 hrs by CLSI method; format: functional; conditions: NARSA VRS10, 18 h
Staphylococcus aureus [8] = assay: Antimicrobial activity against glycopeptide intermediate susceptible/methicillin-resistant Staphylococcus aureus NRS1 incubated for 18 hrs by CLSI method; format: functional; conditions: NRS1, 18 h
Streptococcus pneumoniae [9] = assay: Antibacterial activity against MDR Streptococcus pneumoniae ATCC 700677 incubated for 18 hrs by CLSI method; format: functional; conditions: ATCC 700677, 18 h
Staphylococcus aureus [10] = assay: Bactericidal activity against exponential phase of Staphylococcus aureus ATCC 29213 assessed as reduction in bacterial count at 64 ug/ml measured at <= 30 mins by time-kill kinetics assay relative to control; format: functional
[11] = Haemolytic activity in sheep erythrocytes at 50 ug/ml incubated for 2 hrs under shaking condition relative to control; format: ADME, cell-based, Ovis aries, Erythrocyte; conditions: read-out: Activity
How it was run: (§3)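 Compounds in PBS mixed with washed sheep erythrocytes (2% final) at 5 or 50 μg/mL, rocked 2 h at 37 °C, centrifuged; supernatant absorbance at 540 nm. PBS-only value subtracted, then expressed relative to water lysis (100%). Triplicate, means reported.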

Staphylococcus aureus [12] = assay: Antibacterial activity against methicillin-resistant Staphylococcus aureus NCTC 10442 incubated for 24 hrs by CLSI method; format: functional; conditions: NCTC 10442, 24 h
How it was run: (§4)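 Broth microdilution per CLSI aerobic guidance in Mueller Hinton broth, ambient air, 35 °C for 24 h. DMSO stocks were diluted in water, then serially diluted with double-strength broth inoculum added, for final 0.25–128 μg/mL. […] MIC was read visually as the lowest concentration inhibiting growth; the modal value of triplicates was recorded.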

[13] = Haemolytic activity in sheep erythrocytes at 5 ug/ml incubated for 2 hrs under shaking condition relative to control; format: ADME, cell-based, Ovis aries, Erythrocyte; conditions: read-out: Activity; how it was run: as §3
Staphylococcus aureus [14] = assay: Antimicrobial activity against methicillin-resistant Staphylococcus aureus clinical isolate incubated for 18 hrs by CLSI method; format: functional
Staphylococcus aureus [15] = assay: Induction of plasma membrane permeabilization in Staphylococcus aureus ATCC 29213 at 32 ug/ml measured for 30 mins by propidium iodide staining based fluorescence assay relative to control; format: functional
How it was run: (§5)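 Mid-log cells (1.5 McFarland) with 4 µM propidium iodide, dark, room temperature: S. aureus in PBS 30 min; E. coli in 5 mM HEPES/20 mM glucose pH 7.2 for 60 min, then 100 mM KCl and 0.5 mM EDTA. Fluorescence (ex 544/em 615 nm) read ~8 min baseline, then ~30 min after compound at 32 µg/mL final.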

Streptococcus pneumoniae [16] = assay: Antibacterial activity against Streptococcus pneumoniae ATCC 49619 incubated for 24 hrs by CLSI method; format: functional; conditions: ATCC 49619, 24 h
How it was run: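 CLSI broth microdilution in MHB with 2.5% lysed horse blood, 5% CO2, 35 °C, 24 h. Compounds from 5 mg/mL DMSO stocks diluted in water plus double-strength broth; final 0.25–128 μg/mL. […] Triplicate; modal MIC read visually as lowest growth-inhibiting concentration.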

Staphylococcus aureus [17] = assay: Antimicrobial activity against Staphylococcus aureus ATCC 29213 incubated for 24 hrs by CLSI method; format: functional; conditions: ATCC 29213, 24 h; how it was run: as §4
Staphylococcus aureus [18] = assay: Bactericidal activity against exponential phase of Staphylococcus aureus ATCC 29213 assessed as reduction in bacterial count at 64 ug/ml measured at 2 hrs by time-kill kinetics assay; format: functional
Staphylococcus aureus [19] = assay: Antimicrobial activity against glycopeptide intermediate susceptible Staphylococcus aureus NRS17 incubated for 18 hrs by CLSI method; format: functional; conditions: NRS17, 18 h
Clostridioides difficile [20] = assay: Antibacterial activity against Clostridium difficile ATCC 700057 incubated for 48 hrs by CLSI method; format: functional; conditions: ATCC 700057, 48 h
How it was run: (§6)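 Broth microdilution per CLSI anaerobe method in pre-reduced (2-4 h) Brucella broth with haemin and vitamin K, 35 °C anaerobically for 48 h. Compounds from 5 mg/mL DMSO stocks, twofold dilutions in water mixed with double-strength broth; final 0.25–128 μg/mL. […] Triplicate; modal MIC read visually as lowest concentration inhibiting growth.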

[21] = Cytotoxicity against human HEK293 cells assessed as reduction in cell growth incubated for 20 hrs by resazurin dye-based fluorometric assay
How it was run: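 HEK293 cells, 5000 per well in DMEM + 10% FBS, exposed to compounds (top 32 μg/mL, 1:2 serial dilution ×8, ≤0.5% DMSO, duplicate) for 20 h at 37 °C, 5% CO2. Resazurin added (2.3 μg/mL final), 3 h further; fluorescence ex 560/em 590 nm. CC50 from sigmoidal dose-response fit against log concentration; tamoxifen standard.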

Enterococcus faecalis [22] = assay: Antibacterial activity against Enterococcus faecalis ATCC 29212 incubated for 24 hrs by CLSI method; format: functional; conditions: ATCC 29212, 24 h
Staphylococcus aureus [23] = assay: Antimicrobial activity against Staphylococcus aureus ATCC 43300 incubated for 18 hrs by CLSI method; format: functional; conditions: ATCC 43300, 18 h
Escherichia coli [24] = assay: Induction of plasma membrane permeabilization in Escherichia coli NCTC 10418 at 32 ug/ml measured for 30 mins by propidium iodide staining based fluorescence assay relative to control; format: functional; how it was run: as §5
Staphylococcus aureus [25] = assay: Antimicrobial activity against methicillin-resistant Staphylococcus aureus clinical isolate with reduced daptomycin susceptibility incubated for 18 hrs by CLSI method; format: functional
Enterococcus faecalis [26] = assay: Antimicrobial activity against vancomycin-resistant Enterococcus faecalis clinical isolate incubated for 18 hrs by CLSI method; format: functional
Clostridioides difficile [27] = assay: Antibacterial activity against Clostridium difficile NSW132 RT027 incubated for 48 hrs by CLSI method; format: functional; conditions: NSW132 RT027, 48 h; how it was run: as §6
Staphylococcus aureus [28] = assay: Antimicrobial activity against methicillin-resistant Staphylococcus aureus ATCC 43300 incubated for 18 hrs by CLSI method; format: functional; conditions: ATCC 43300, 18 h
Staphylococcus aureus [29] = assay: Induction of cytoplasmic membrane depolarization in Staphylococcus aureus ATCC 29213 at 32 ug/ml incubated for 30 mins by diSC35 staining based fluorescence assay relative to control; format: functional; how it was run: as §2
Acinetobacter baumannii [30] = assay: Antimicrobial activity against Acinetobacter baumannii incubated for 24 hrs by broth microdilution method; format: functional
Clostridioides difficile [31] = assay: Antimicrobial activity against Clostridium difficile incubated for 24 hrs by broth microdilution method; format: functional
Enterococcus faecalis [32] = assay: Antimicrobial activity against vancomycin-resistant Enterococcus faecalis incubated for 24 hrs by broth microdilution method; format: functional
Staphylococcus aureus [33] = assay: Antimicrobial activity against methicillin-resistant Staphylococcus aureus incubated for 24 hrs by broth microdilution method; format: functional; how it was run: as §4
[34] = ATCC 19606 = CIP 70.34 = JCM 6841, 18 h
[35] = Klebsiella pneumoniae, 700603, 18 h

Compound | Activity (Escherichia coli [4]) | MIC (Pseudomonas aeruginosa; ATCC 27853, 18 h) | hemolysis at 2 h, 50 ug/ml [11] | MIC (Staphylococcus aureus [12]) | hemolysis at 2 h, 5 ug/ml [13] | MIC (Escherichia coli [1]; ATCC 25922, 18 h) | Activity (Staphylococcus aureus [15]) | MIC (Streptococcus pneumoniae [16]) | MIC (Staphylococcus aureus [17]) | MIC (Clostridioides difficile [20]) | CC50 at 20 h [21] | MIC (Enterococcus faecalis [22]) | MIC (Staphylococcus aureus [23]) | MIC (Acinetobacter baumannii [5]; [34]) | Activity (Escherichia coli [24]) | MIC (Klebsiella pneumoniae; [35]) | MIC (Clostridioides difficile [27]) | Activity (Staphylococcus aureus [29]) | further results
COLISTIN | 400% | – | – | – | – | – | – | – | – | – | – | – | – | – | – | – | – | – | MIC (Pseudomonas aeruginosa): 0.25 µg/mL; MIC (Escherichia coli [1]): 0.125 µg/mL; Activity (Escherichia coli [2]): 75%; Activity (Staphylococcus aureus [3]): < 1000 CFU/mL; MIC (Acinetobacter baumannii [5]; ATCC 19606 = CIP 70.34 = JCM 6841): 0.25 µg/mL; MIC (Klebsiella pneumoniae): 0.25 µg/mL
CC(C)CCOc1ccc2ccccc2c1-c1c(OCc2cn(C[C@@H](CCCCN)NC(=O)[C@@H](CCCNC(=N)N)NC(=O)CCc3ccccc3)nn2)ccc2ccccc12.Cl.Cl | 460 - 900% | 16 µg/mL | 94.2% | 4 µg/mL | 1.1% | 8 µg/mL | 600% | 4 µg/mL | 4 µg/mL | 16 µg/mL | 27.4 µg/mL | 4 µg/mL | 2 µg/mL | 32 µg/mL | 25 - 40% | 32 µg/mL | 32 µg/mL | 120 - 180% | Activity (Escherichia coli [6]): >=3 log10CFU/ml; MIC (Staphylococcus aureus [7]): 2 µg/mL; MIC (Staphylococcus aureus [8]): 2 to 4 µg/mL; MIC (Streptococcus pneumoniae [9]): 1 to 2 µg/mL; Activity (Staphylococcus aureus [10]): >=3 log10CFU/ml; MIC (Staphylococcus aureus [14]): 4 µg/mL; Activity (Staphylococcus aureus [18]): < 1000 CFU/mL; MIC (Staphylococcus aureus [19]): 2 µg/mL; MIC (Staphylococcus aureus [25]): 2 to 4 µg/mL; MIC (Enterococcus faecalis [26]): 2 µg/mL; MIC (Staphylococcus aureus [28]): 1 to 2 µg/mL
CC(C)CCOc1ccc2ccccc2c1-c1c(OCC(=O)N[C@H](CCCCN)C(=O)N[C@H](CCCNC(=N)N)Cn2cc(CC3CCCCC3)nn2)ccc2ccccc12.Cl.Cl | – | – | 78% | – | – | – | – | – | – | – | – | – | – | – | – | – | – | – | MIC (Acinetobacter baumannii [30]): 4 µg/mL; MIC (Clostridioides difficile [31]): 4 µg/mL; MIC (Enterococcus faecalis [32]): 4 µg/mL; MIC (Staphylococcus aureus [33]): 2 µg/mL
CC(C)CCOc1ccccc1-c1ccccc1OCc1cn(C[C@@H](CCCCN)NC(=O)[C@@H](CCCNC(=N)N)n2cc(CC3CCCCC3)nn2)nn1.Cl.Cl | 460 - 900% | 16 µg/mL | 42.4% | 4 µg/mL | 1.5% | 4 µg/mL | 600% | 4 µg/mL | 4 µg/mL | 4 µg/mL | > 32 µg/mL | 4 µg/mL | 2 µg/mL | 8 µg/mL | 25 - 40% | 16 µg/mL | 4 µg/mL | 120 - 180% | –
CC(C)CCOc1ccccc1-c1ccccc1OCc1cn(C[C@@H](CCCCN)NC(=O)CCc2ccccc2)nn1.Cl | 460 - 900% | 32 µg/mL | 101% | 4 µg/mL | 0.2% | 32 µg/mL | 600% | 8 µg/mL | 8 µg/mL | 8 µg/mL | 4.8 µg/mL | 8 µg/mL | 16 µg/mL | > 32 µg/mL | 75% | 32 µg/mL | 16 µg/mL | 120 - 180% | –
